The source made the active and inactive calls. The rule behind the calls is not given here.
Legend:
[1] = tested on: NCI-H522; experiment: Cytotoxicity against human NCI-H522 cells assessed as growth inhibition at 10 uM after 48 hrs by SRB assay; assay type: functional, cell-based
Outline: (§1)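 Single-dose screen run by the NCI Developmental Therapeutics Program (NCI-60). Cells were grown in RPMI 1640 with 5% fetal bovine serum and 2 mM L-glutamine. They were plated at 5000–40 000 cells/well, depending on doubling time. Each line was run in two plates and exposed to 10 μM drug for 48 h at 37 °C, 5% CO2, 100% humidity. Read-out was growth percent.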

[2] = tested on: NCI-H460; experiment: Cytotoxicity against human NCI-H460 cells assessed as growth inhibition at 10 uM after 48 hrs by SRB assay; assay type: functional, cell-based; outline: as §1
[3] = Induction of [32P]-labeled 49-mer oligonucleotide duplex DNA 12 with GNC sequence at terminus (unknown origin) interstrand cross-linking at 1 mM after 16 hrs by PAGE
Outline: (§2)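 32P-labelled 12a (1.0 μM) annealed with 1.5 equiv of 12b in 10 mM potassium phosphate pH 7 / 100 mM NaCl (65 °C for 3 min, then slow cooling). Duplex incubated with compound (final 1 μM–5 mM), with or without H2O2, in NaCl and potassium phosphate pH 8 at room temperature for 16 h. Quenched in formamide; 20% denaturing PAGE.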

[4] = tested on: TK-10; experiment: Cytotoxicity against human TK10 cells assessed as growth inhibition at 10 uM after 48 hrs by SRB assay; assay type: functional, cell-based
Outline: (§3)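 NCI-60 DTP human tumour line screen. Cells grown in RPMI 1640 with 5% fetal bovine serum and 2 mM L-glutamine, plated at 5000–40 000 cells/well according to doubling time. Single dose of 10 μM for 48 h at 37 °C, 5% CO2, 95% air, 100% humidity, two plates per line. Read-out is growth percent.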

[5] = tested on: OVCAR-8; experiment: Cytotoxicity against human OVCAR8 cells assessed as growth inhibition at 10 uM after 48 hrs by SRB assay; assay type: functional, cell-based; outline: as §1
[6] = tested on: M14; experiment: Cytotoxicity against human M14 cells assessed as growth inhibition at 10 uM after 48 hrs by SRB assay; assay type: functional, cell-based
Outline: (§4)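 NCI DTP 60-cell-line screen run at the NCI. Cells were grown in RPMI 1640 with 5% FBS and 2 mM L-glutamine. They were seeded at 5000–40 000 cells/well depending on doubling time and grown in two plates per line. Each was exposed to a single 10 μM dose for 48 h at 37 °C, 5% CO2, 95% air, 100% humidity. Read-out was percent growth.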

[7] = tested on: PC-3; experiment: Cytotoxicity against human PC3 cells assessed as growth inhibition at 10 uM after 48 hrs by SRB assay; assay type: functional, cell-based; outline: as §1
[8] = tested on: NCI-H23; experiment: Cytotoxicity against human NCI-H23 cells assessed as growth inhibition at 10 uM after 48 hrs by SRB assay; assay type: functional, cell-based; outline: as §1
[9] = tested on: COLO 205; experiment: Cytotoxicity against human COLO205 cells assessed as growth inhibition at 10 uM after 48 hrs by SRB assay; assay type: functional, cell-based; outline: as §4
[10] = tested on: UACC-62; experiment: Cytotoxicity against human UACC62 cells assessed as growth inhibition at 10 uM after 48 hrs by SRB assay; assay type: functional, cell-based; outline: as §3
[11] = tested on: SF-295; experiment: Cytotoxicity against human SF295 cells assessed as growth inhibition at 10 uM after 48 hrs by SRB assay; assay type: functional, cell-based; outline: as §1
[12] = tested on: IGROV-1; experiment: Cytotoxicity against human IGROV1 cells assessed as growth inhibition at 10 uM after 48 hrs by SRB assay; assay type: functional, cell-based; outline: as §4
[13] = tested on: HL-60(TB); experiment: Cytotoxicity against human HL-60(TB) cells assessed as growth inhibition at 10 uM after 48 hrs by SRB assay; assay type: functional, cell-based; outline: as §4
[14] = tested on: MOLT-4; experiment: Cytotoxicity against human MOLT4 cells assessed as growth inhibition at 10 uM after 48 hrs by SRB assay; assay type: functional, cell-based; outline: as §1
[15] = tested on: HCC 2998; experiment: Cytotoxicity against human HCC2998 cells assessed as growth inhibition at 10 uM after 48 hrs by SRB assay; assay type: functional, cell-based; outline: as §4
[16] = tested on: K562; experiment: Cytotoxicity against human K562 cells assessed as growth inhibition at 10 uM after 48 hrs by SRB assay; assay type: functional, cell-based; outline: as §4
[17] = tested on: A549; experiment: Cytotoxicity against human A549 cells assessed as growth inhibition at 10 uM after 48 hrs by SRB assay; assay type: functional, cell-based; outline: as §4
[18] = Induction of [32P]-labeled 49-mer oligonucleotide duplex DNA 12 with GNC sequence at terminus (unknown origin) interstrand cross-linking at 1 mM after 16 hrs by PAGE in presence of H2O2; outline: as §2
[19] = tested on: SK-OV-3; experiment: Cytotoxicity against human SKOV3 cells assessed as growth inhibition at 10 uM after 48 hrs by SRB assay; assay type: functional, cell-based; outline: as §1
[20] = tested on: RXF 393; experiment: Cytotoxicity against human RXF393 cells assessed as growth inhibition at 10 uM after 48 hrs by SRB assay; assay type: functional, cell-based; outline: as §1
[21] = tested on: MDA-MB-435; experiment: Cytotoxicity against human MDA-MB-435 cells assessed as growth inhibition at 10 uM after 48 hrs by SRB assay; assay type: functional, cell-based; outline: as §1
[22] = tested on: OVCAR-4; experiment: Cytotoxicity against human OVCAR4 cells assessed as growth inhibition at 10 uM after 48 hrs by SRB assay; assay type: functional, cell-based; outline: as §1
[23] = tested on: MCF7; experiment: Cytotoxicity against human MCF7 cells assessed as growth inhibition at 10 uM after 48 hrs by SRB assay; assay type: functional, cell-based; outline: as §1
[24] = tested on: CCRF-CEM; experiment: Cytotoxicity against human CCRF-CEM cells assessed as growth inhibition at 10 uM after 48 hrs by SRB assay; assay type: functional, cell-based; outline: as §4
[25] = tested on: Hs-578T; experiment: Cytotoxicity against human Hs578T cells assessed as growth inhibition at 10 uM after 48 hrs by SRB assay; assay type: functional, cell-based; outline: as §4
[26] = tested on: HOP-62; experiment: Cytotoxicity against human HOP62 cells assessed as growth inhibition at 10 uM after 48 hrs by SRB assay; assay type: functional, cell-based; outline: as §4
[27] = tested on: KM12; experiment: Cytotoxicity against human KM12 cells assessed as growth inhibition at 10 uM after 48 hrs by SRB assay; assay type: functional, cell-based; outline: as §4
[28] = tested on: Malme-3M; experiment: Cytotoxicity against human MALME-3M cells assessed as growth inhibition at 10 uM after 48 hrs by SRB assay; assay type: functional, cell-based; outline: as §4
[29] = tested on: BT-549; experiment: Cytotoxicity against human BT549 cells assessed as growth inhibition at 10 uM after 48 hrs by SRB assay; assay type: functional, cell-based; outline: as §4
[30] = tested on: UACC-257; experiment: Cytotoxicity against human UACC257 cells assessed as growth inhibition at 10 uM after 48 hrs by SRB assay; assay type: functional, cell-based; outline: as §3
[31] = tested on: A498; experiment: Cytotoxicity against human A498 cells assessed as growth inhibition at 10 uM after 48 hrs by SRB assay; assay type: functional, cell-based; outline: as §4
[32] = tested on: HCT-15; experiment: Cytotoxicity against human HCT15 cells assessed as growth inhibition at 10 uM after 48 hrs by SRB assay; assay type: functional, cell-based; outline: as §4
[33] = tested on: RPMI-8226; experiment: Cytotoxicity against human RPMI8226 cells assessed as growth inhibition at 10 uM after 48 hrs by SRB assay; assay type: functional, cell-based; outline: as §1
[34] = tested on: NCI/ADR-RES; experiment: Cytotoxicity against human NCI-ADR-RES cells assessed as growth inhibition at 10 uM after 48 hrs by SRB assay; assay type: functional, cell-based; outline: as §1
[35] = tested on: SNB-19; experiment: Cytotoxicity against human SNB19 cells assessed as growth inhibition at 10 uM after 48 hrs by SRB assay; assay type: functional, cell-based; outline: as §3
[36] = tested on: SK-MEL-28; experiment: Cytotoxicity against human SK-MEL-28 cells assessed as growth inhibition at 10 uM after 48 hrs by SRB assay; assay type: functional, cell-based; outline: as §1

CC1(C)OB(c2ccc(N(CCCl)CCBr)cc2)OC1(C)C
growth inhibition (GI) [1]: Active
growth inhibition (GI) [2]: Active
Activity [3]: inactive
growth inhibition (GI) [4]: Active
growth inhibition (GI) [5]: Active
growth inhibition (GI) [6]: Active
growth inhibition (GI) [7]: Active
growth inhibition (GI) [8]: Active
growth inhibition (GI) [9]: Active
growth inhibition (GI) [10]: Active
growth inhibition (GI) [11]: Active
growth inhibition (GI) [12]: Active
growth inhibition (GI) [13]: Active
growth inhibition (GI) [14]: Active
growth inhibition (GI) [15]: Active
growth inhibition (GI) [16]: Active
growth inhibition (GI) [17]: Active
Activity [18]: 37%
growth inhibition (GI) [19]: Active
growth inhibition (GI) [20]: Active
growth inhibition (GI) [21]: Active
growth inhibition (GI) [22]: Active
growth inhibition (GI) [23]: Active
growth inhibition (GI) [24]: Active
growth inhibition (GI) [25]: Active
growth inhibition (GI) [26]: Active
growth inhibition (GI) [27]: Active
growth inhibition (GI) [28]: Active
growth inhibition (GI) [29]: Active
growth inhibition (GI) [30]: Active
growth inhibition (GI) [31]: Active
growth inhibition (GI) [32]: Active
growth inhibition (GI) [33]: Active
growth inhibition (GI) [34]: Active
growth inhibition (GI) [35]: Active
growth inhibition (GI) [36]: Active

CC1(C)OB(c2ccc(N(CCCl)CCOS(C)(=O)=O)cc2)OC1(C)C
growth inhibition (GI) [1]: Active
growth inhibition (GI) [2]: Active
Activity [3]: inactive
growth inhibition (GI) [4]: Active
growth inhibition (GI) [5]: Active
growth inhibition (GI) [6]: Active
growth inhibition (GI) [7]: Active
growth inhibition (GI) [8]: Active
growth inhibition (GI) [9]: Active
growth inhibition (GI) [10]: Active
growth inhibition (GI) [11]: Active
growth inhibition (GI) [12]: Active
growth inhibition (GI) [13]: Active
growth inhibition (GI) [14]: Active
growth inhibition (GI) [15]: Active
growth inhibition (GI) [16]: Active
growth inhibition (GI) [17]: Active
Activity [18]: 37%
growth inhibition (GI) [19]: Active
growth inhibition (GI) [20]: Active
growth inhibition (GI) [21]: Active
growth inhibition (GI) [22]: Active
growth inhibition (GI) [23]: Active
growth inhibition (GI) [24]: Active
growth inhibition (GI) [25]: Active
growth inhibition (GI) [26]: Active
growth inhibition (GI) [27]: Active
growth inhibition (GI) [28]: Active
growth inhibition (GI) [29]: Active
growth inhibition (GI) [30]: Active
growth inhibition (GI) [31]: Active
growth inhibition (GI) [32]: Active
growth inhibition (GI) [33]: Active
growth inhibition (GI) [34]: Active
growth inhibition (GI) [35]: Active
growth inhibition (GI) [36]: Active

CC1(C)OB(c2ccc(N(CCCl)CCCl)cc2)OC1(C)C
growth inhibition (GI) [1]: Active
growth inhibition (GI) [2]: Active
Activity [3]: inactive
growth inhibition (GI) [4]: Active
growth inhibition (GI) [5]: Active
growth inhibition (GI) [6]: Active
growth inhibition (GI) [7]: Active
growth inhibition (GI) [8]: Active
growth inhibition (GI) [9]: Active
growth inhibition (GI) [10]: Active
growth inhibition (GI) [11]: Active
growth inhibition (GI) [12]: Active
growth inhibition (GI) [13]: Active
growth inhibition (GI) [14]: Active
growth inhibition (GI) [15]: Active
growth inhibition (GI) [16]: Active
growth inhibition (GI) [17]: Active
Activity [18]: 37%
growth inhibition (GI) [19]: Active
growth inhibition (GI) [20]: Active
growth inhibition (GI) [21]: Active
growth inhibition (GI) [22]: Active
growth inhibition (GI) [23]: Active
growth inhibition (GI) [24]: Active
growth inhibition (GI) [25]: Active
growth inhibition (GI) [26]: Active
growth inhibition (GI) [27]: Active
growth inhibition (GI) [28]: Active
growth inhibition (GI) [29]: Active
growth inhibition (GI) [30]: Active
growth inhibition (GI) [31]: Active
growth inhibition (GI) [32]: Active
growth inhibition (GI) [33]: Active
growth inhibition (GI) [34]: Active
growth inhibition (GI) [35]: Active
growth inhibition (GI) [36]: Active

CC1(C)OB(c2ccc(N(CCBr)CCOS(C)(=O)=O)cc2)OC1(C)C
growth inhibition (GI) [1]: Active
growth inhibition (GI) [2]: Active
Activity [3]: inactive
growth inhibition (GI) [4]: Active
growth inhibition (GI) [5]: Active
growth inhibition (GI) [6]: Active
growth inhibition (GI) [7]: Active
growth inhibition (GI) [8]: Active
growth inhibition (GI) [9]: Active
growth inhibition (GI) [10]: Active
growth inhibition (GI) [11]: Active
growth inhibition (GI) [12]: Active
growth inhibition (GI) [13]: Active
growth inhibition (GI) [14]: Active
growth inhibition (GI) [15]: Active
growth inhibition (GI) [16]: Active
growth inhibition (GI) [17]: Active
Activity [18]: 37%
growth inhibition (GI) [19]: Active
growth inhibition (GI) [20]: Active
growth inhibition (GI) [21]: Active
growth inhibition (GI) [22]: Active
growth inhibition (GI) [23]: Active
growth inhibition (GI) [24]: Active
growth inhibition (GI) [25]: Active
growth inhibition (GI) [26]: Active
growth inhibition (GI) [27]: Active
growth inhibition (GI) [28]: Active
growth inhibition (GI) [29]: Active
growth inhibition (GI) [30]: Active
growth inhibition (GI) [31]: Active
growth inhibition (GI) [32]: Active
growth inhibition (GI) [33]: Active
growth inhibition (GI) [34]: Active
growth inhibition (GI) [35]: Active
growth inhibition (GI) [36]: Active
